# Experimental data published in article PMC3737387 (Nuclear medicine and biology, 2013).
# “And” between values parts separate entries of the source, which are not always exact repeats. Equal values may be shown once.
# Key:
# FAAH [1] = details: URB597 2 mg/kg ip; cited from earlier work
# FAAH [2] = details: rodents; cited from earlier work
# [3] = Ex vivo biodistribution of [^11C]PF-04457845 in conscious rat brain and plasma; details: for Ex vivo biodistribution, Cerebellum / Ex vivo biodistribution, Cortex / Ex vivo biodistribution, Hypothalamus / Ex vivo biodistribution, Plasma / Ex vivo biodistribution, Rest of Brain: n = 4
# FAAH [4] = molecular target: T1, FAAH (Rattus norvegicus, UniProt P97612); test: Pharmacological blocking of [^11C]PF-04457845 uptake in rat brain; format: in vivo; details: control vs URB597 (2 mg/kg ip) pretreated group; 40 min post injection
# T1 sequence (P97612 1-579): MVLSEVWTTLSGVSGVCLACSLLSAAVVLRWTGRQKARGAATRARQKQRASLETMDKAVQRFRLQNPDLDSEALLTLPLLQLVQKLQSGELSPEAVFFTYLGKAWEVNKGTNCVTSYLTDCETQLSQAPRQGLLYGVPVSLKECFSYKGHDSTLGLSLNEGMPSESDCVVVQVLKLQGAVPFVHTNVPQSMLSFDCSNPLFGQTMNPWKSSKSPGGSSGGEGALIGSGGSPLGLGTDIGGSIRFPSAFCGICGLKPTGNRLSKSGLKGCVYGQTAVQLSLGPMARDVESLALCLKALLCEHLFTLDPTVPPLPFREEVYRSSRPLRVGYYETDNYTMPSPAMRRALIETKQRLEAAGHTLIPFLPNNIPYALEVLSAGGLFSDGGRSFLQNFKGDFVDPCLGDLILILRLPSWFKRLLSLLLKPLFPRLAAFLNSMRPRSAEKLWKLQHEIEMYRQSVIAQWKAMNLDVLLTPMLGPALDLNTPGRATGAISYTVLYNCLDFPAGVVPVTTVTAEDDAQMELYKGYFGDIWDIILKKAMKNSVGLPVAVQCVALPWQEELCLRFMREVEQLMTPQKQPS
# [5] = HPLC analysis of plasma metabolites; format: in vivo; details: rat
# Method in brief: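 Heparinized rat trunk blood is centrifuged, and the plasma is acidified with 20% (v/v) of 50% aqueous acetic acid. It is loaded onto an HLB capture column, eluted with 1% acetonitrile (2 mL/min, 4 min), then backflushed with 60% acetonitrile/water + 0.1 N ammonium formate (pH 4) onto C18. Detection is by coincidence-mode radio-flow. Eluent switches to 100% ethanol after the parent to detect lipophilic metabolites. Peaks are decay-corrected and integrated.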
# FAAH [6] = molecular target: T1, FAAH; test: Irreversible binding of [^11C]PF-04457845 to FAAH in the rat brain; format: in vivo
# FAAH [7] = details: rodents, cited from earlier work
# FAAH [8] = details: Phase II crossover study, pain associated with osteoarthritis; cited from earlier work
# FAAH [9] = details: previously reported; cited from earlier work
structure (smiles),measurement,setting,value
"NC(=O)c1cccc(-c2cccc(OC(=O)NC3CCCCC3)c2)c1 [URB597, 3′-carbamoyl-[1,1′-biphenyl]-3-yl-cyclohexylcarbamate]",FAAH enzyme inactivated in rodent brains,FAAH [1],> 90% and 90%
"COc1ccc(NC(=O)Oc2ccc[11c](-c3ccccc3)c2)cc1 [[^11C]1,1′-biphenyl-3-yl-(4-methoxyphenyl)carbamate]",brain uptake,FAAH [2],low brain uptake
same,specific binding,FAAH [2],no detectable specific binding
O=C(Nc1cccnn1)N1CCC(=Cc2cccc(Oc3ccc(C(F)(F)F)cn3)c2)CC1 [[^11C]PF-04457845],brain uptake,"[3]; conscious rats, tail-vein injection, across regions and time points",1.2 to 4.4 SUV
same,"Ex vivo biodistribution, Cerebellum","[3]; rat, 2 min post iv injection",1.87 ± 0.05 SUV
same,"Ex vivo biodistribution, Cortex","[3]; rat, 2 min post iv injection",2.22 ± 0.06 SUV
same,"Ex vivo biodistribution, Hypothalamus","[3]; rat, 2 min post iv injection",1.29 ± 0.05 SUV
same,"Ex vivo biodistribution, Plasma","[3]; rat, 2 min post iv injection",1.03 ± 0.19 SUV
same,"Ex vivo biodistribution, Rest of Brain","[3]; rat, 2 min post iv injection",1.51 ± 0.08 SUV
same,"Ex vivo biodistribution, Cerebellum","[3]; rat, 15 min post iv injection",3.17 ± 0.10 SUV
same,"Ex vivo biodistribution, Cortex","[3]; rat, 15 min post iv injection",3.64 ± 0.24 SUV
same,"Ex vivo biodistribution, Hypothalamus","[3]; rat, 15 min post iv injection",1.96 ± 0.10 SUV
same,"Ex vivo biodistribution, Plasma","[3]; rat, 15 min post iv injection",0.33 ± 0.04 SUV
same,"Ex vivo biodistribution, Rest of Brain","[3]; rat, 15 min post iv injection",2.44 ± 0.07 SUV
same,"Ex vivo biodistribution, Cerebellum","[3]; rat, 40 min post iv injection",3.56 ± 0.10 SUV
same,"Ex vivo biodistribution, Cortex","[3]; rat, 40 min post iv injection",4.11 ± 0.30 SUV
same,"Ex vivo biodistribution, Hypothalamus","[3]; rat, 40 min post iv injection",2.18 ± 0.20 SUV
same,"Ex vivo biodistribution, Plasma","[3]; rat, 40 min post iv injection",0.12 ± 0.01 SUV
same,"Ex vivo biodistribution, Rest of Brain","[3]; rat, 40 min post iv injection",2.77 ± 0.24 SUV
same,"Ex vivo biodistribution, Cerebellum","[3]; rat, 60 min post iv injection",3.42 ± 0.34 SUV
same,"Ex vivo biodistribution, Cortex","[3]; rat, 60 min post iv injection",3.92 ± 0.37 SUV
same,"Ex vivo biodistribution, Hypothalamus","[3]; rat, 60 min post iv injection",2.10 ±0.31 SUV
same,"Ex vivo biodistribution, Plasma","[3]; rat, 60 min post iv injection",0.09 ± 0.03 SUV
same,"Ex vivo biodistribution, Rest of Brain","[3]; rat, 60 min post iv injection",2.59 ± 0.19 SUV
same,time at which brain uptake reaches a plateau,"[3]; rat, post injection",40 min
same,"specific to non-specific binding ratio, cerebellum",FAAH [4],3.4
same,"specific to non-specific binding ratio, cortex",FAAH [4],4.2
same,"specific to non-specific binding ratio, hypothalamus",FAAH [4],2.5
same,parent radiotracer remaining in plasma,[5]; 15 min post injection,82%
same,parent radiotracer remaining in plasma,[5]; 40 min post injection,73%
same,parent radiotracer remaining in plasma,[5]; 60 min post injection,66%
same,"lipophilic metabolite, share of total radioactivity present in plasma",[5]; later time-points,3 – 3.5%
same,SBR (specific to non-specific binding ratio) to FAAH from extraction studies,"FAAH [6]; rat whole brain, ([95/5]-1)",> 18
same,radioactivity irreversibly bound to brain tissue,"FAAH [6]; rat, 2 min post injection",84%
same,extractable brain radioactivity,"FAAH [6]; rat, 40 min post injection",2%
same,radioactivity in whole brain that is FAAH-bound,"FAAH [6]; rat, 40 min post injection",> 95%
same,radioactivity irreversibly bound to brain tissue,"FAAH [6]; rat, 40 min post injection",98%
same,radioactivity bound to brain parenchyma,"FAAH [6]; rat, after ip pre-treatment with URB597 (2 mg/kg)",5%
"O=C(Nc1cccnn1)N1CCC(=Cc2cccc(Oc3ccc(OCC[18F])cn3)c2)CC1 [[^18F]PF-9811, 4-(3-((5-(2-[^18F]fluoroethoxy)pyridine-2-yl)oxy)benzylidene)-N-(pyridazin-3-yl)piperidine-1-carboxamide]",brain uptake in the cortex,FAAH [7]; 90 min,0.8 SUV
same,specific to non-specific binding ratios,FAAH [7],2.3 – 2.6
O=C(Nc1cccnn1)N1CCC(=Cc2cccc(Oc3ccc(C(F)(F)F)cn3)c2)CC1 [PF-04457845],analgesic effect,FAAH [8],did not induce an analgesic effect
same,endocannabinoid levels in blood,FAAH [8],modulate endocannabinoid levels in blood
"O=[11C](NC1CCCCC1)Oc1ccc(O)c(-c2ccccc2)c1 [[^11C]CURB, [^11C-carbonyl]-6-hydroxy-[1,1′-biphenyl]-3-yl-cyclohexylcarbamate]",level of specific binding,FAAH [9],80%
